From ChEMBL document CHEMBL1777729, “Structure-based lead identification of ATP-competitive MK2 inhibitors” (Bioorg Med Chem Lett, 2011)
Values after ≈ are worked out from the molar mass of the structure shown.

How the values were obtained:
[1] = target: MAP kinase-activated protein kinase 2 (Homo sapiens, UniProt P49137); assay: Inhibition of MK2 pretreated for 30 mins before substrate addition measured after 2 hrs by IMAP assay
THP-1 [2] = assay: Antiinflammatory activity in human THP1 cells assessed as inhibition of LPS-induced TNFalpha production at 10 uM treated 30 mins before LPS challenge measured after 4 hrs by ELISA; assay type: functional
[3] = Permeability of the compound by PAMPA; assay type: ADME; details: read-out: permeability
[4] = Permeability across human Caco2 cells; assay type: ADME, cell-based; details: Caco-2, read-out: permeability
[5] = Half life in human liver microsomes; assay type: ADME, Microsome
[6] = Half life in rat liver microsomes; assay type: ADME, Microsome
[7] = Plasma protein binding in plasma; assay type: ADME, cell-free; details: read-out: PPB (converted)
[8] = Kinetic solubility of the compound at pH 7.4; assay type: physicochemical; details: buffer
THP-1 [9] = assay: Antiinflammatory activity in human THP1 cells assessed as inhibition of LPS-induced TNFalpha production treated 30 mins before LPS challenge measured after 4 hrs by ELISA; assay type: functional, cell-based
How it was run: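 THP1 cells seeded at 1.5 × 10^5 per well in DMEM F12 and rested ≥18 h at 37 °C, 5–7% CO2, humidified. Compounds added in DMSO (0.1% final) for 30 min, then LPS added. After 4 h at 37 °C, TNFα in the culture medium was quantified by ELISA. EC50 from duplicates per dilution.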

PBMC = assay: Antiinflammatory activity in human PBMC cells assessed as inhibition of LPS-induced TNFalpha production treated 30 mins before LPS challenge measured after 4 hrs by ELISA; assay type: functional, cell-based
[10] = AUC in rat at 10 umol/kg, po; assay type: ADME, organism-based; details: plasma
How it was run: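 Rat PK after oral dosing at 10 µmol/kg; exposure expressed as AUC.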

[11] = AUC in rat at 4 umol/kg, iv; assay type: ADME, organism-based; details: plasma
[12] = AUC in rat at 10 umol/kg, sc; assay type: ADME, organism-based; details: plasma
How it was run: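 Rat PK after subcutaneous dosing at 10 µmol/kg; exposure expressed as AUC.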

Rattus norvegicus [13] = assay: Antiinflammatory activity in sc dosed rat assessed as inhibition of LPS-induced TNFalpha production in serum administered 1 hr before LPS challenge measured after 1.5 hrs by ELISA
Rattus norvegicus [14] = assay: Antiinflammatory activity in rat assessed as inhibition of LPS-induced TNFalpha production in serum at 30 mg/kg, sc administered 1 hr before LPS challenge measured after 1.5 hrs by ELISA
Rattus norvegicus [15] = assay: Antiinflammatory activity in rat assessed as inhibition of LPS-induced TNFalpha production in serum at 10 mg/kg, sc administered 1 hr before LPS challenge measured after 1.5 hrs by ELISA
Rattus norvegicus [16] = assay: Antiinflammatory activity in rat assessed as inhibition of LPS-induced TNFalpha production in serum at 12.5 mg/kg, iv administered 1 hr before LPS challenge measured after 1.5 hrs by ELISA

MAP kinase-activated protein kinase 2, sequence (P49137 whole entry): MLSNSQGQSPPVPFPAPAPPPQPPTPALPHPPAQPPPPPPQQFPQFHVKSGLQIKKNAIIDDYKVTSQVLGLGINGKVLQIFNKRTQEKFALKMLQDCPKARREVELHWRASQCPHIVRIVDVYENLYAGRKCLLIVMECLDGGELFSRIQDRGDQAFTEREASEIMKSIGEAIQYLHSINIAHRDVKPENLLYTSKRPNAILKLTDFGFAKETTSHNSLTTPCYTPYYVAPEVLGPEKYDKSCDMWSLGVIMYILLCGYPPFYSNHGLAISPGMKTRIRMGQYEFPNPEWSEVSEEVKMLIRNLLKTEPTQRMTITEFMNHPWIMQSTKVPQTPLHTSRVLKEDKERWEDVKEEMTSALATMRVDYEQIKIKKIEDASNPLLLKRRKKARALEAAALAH

Structure (SMILES) | EC50 [1] [µM] | inhibition at 10 µM (THP-1 [2]) [%] | half-life [5] [min] | half-life [6] [min] | fraction unbound [7] | solubility kinetic [8] [mg/mL] | further results
NCC1CNC(=O)c2cc(-c3ccnc(-c4cnc5ccccc5c4)c3)nn21 (configuration not stated) | 0.151 |  |  |  |  |  | 
O=C1NCC2(CCCC2)c2[nH]c(-c3ccnc(-c4cnc5ccccc5c4)n3)cc21 | 0.234 | 50 |  |  |  |  | 
O=C1NCCc2[nH]c(-c3ccnc(-c4cnc5ccccc5c4)c3)cc21 |  | 38 | 35 | 40 | 0.003 |  | Papp [3]: 6 nm/s; Papp [4]: 5 nm/s
O=C1NCC2(CCNCC2)c2[nH]c(-c3ccnc(-c4cnc5ccccc5c4)n3)cc21 | 0.006 |  |  |  |  | 0.023 (≈ 56 µM) | 
O=C1NCC2(CCNCC2)c2[nH]c(-c3ccnc(-c4ccc5c(c4)OCO5)n3)cc21 |  |  | 91 | > 120 | 0.03 | 0.037 (≈ 91.7 µM) | EC50 (THP-1 [9]): 0.98 µM; EC50 (PBMC): 0.26 µM; AUC [10]: 16 nM·h; AUC [11]: 1260 nM·h; AUC [12]: 2710 nM·h; inhibition (Rattus norvegicus [13]): Dose-dependent effect; inhibition in vivo at 30 mg/kg (Rattus norvegicus [14]): 85%; inhibition in vivo at 10 mg/kg (Rattus norvegicus [15]): 54%; inhibition in vivo at 12.5 mg/kg (Rattus norvegicus [16]): 92%
NCCn1nc(-c2ccnc(-c3cnc4ccccc4c3)c2)cc1C(=O)O | 0.028 | 7 |  |  |  | 0.033 (≈ 91.8 µM) | 
